Results gathered from unrelated publications.
Compare with care: the assays were run in different laboratories.
Read-out: cell growth or viability

COCCCOc1ccnc(COc2ccc(NC(=O)Nc3ccc(Cl)c(C(F)(F)F)c3)cc2)c1C  IC50 (L02; MTT; 72 h): > 100 µM
COc1ccc(C(=O)O[C@@H]2CN3Cc4c(cc5c(c4OC)OCO5)[C@@]24C=C[C@H](OC)C[C@@H]34)cc1OC  IC50 (PANC-1; WST-1): 2.3 µM
Cc1cc(Oc2ccc(NC(=O)c3sc(-c4ccccc4)nc3C)cc2F)c2nncn2n1  IC50 (L02; MTT): > 50 µM
Cc1ccc(S(=O)(=O)OCC(=O)Nc2ccc(C(=O)O)c(O)c2)cc1  IC50 (OCI-AML2): 112 µM
CC(=O)c1cccc(/N=N/c2cc(/C=C/C(=O)O)ccc2O)c1  IC50 (PANC-1; MTT): > 50 µM
COc1c(C)cnc(COc2ccc(NC(=O)Nc3ccc(Cl)cc3)cc2)c1C  IC50 (L02; MTT; 72 h): > 100 µM
Oc1c(I)cc(Cl)c2cccnc12  IC50 (L02; MTT; 48 h): 79 µM
CC[C@]1(O)C[C@H]2CN(CCc3c([nH]c4ccccc34)[C@@](C(=O)OC)(c3cc4c(cc3OC)N(C=O)[C@H]3[C@@](O)(C(=O)OC)[C@H](OC(C)=O)[C@]5(CC)C=CCN6CC[C@]43[C@@H]65)C2)C1  IC50 (NALM-6; MTT; 48 h): 0.00087 µM
COc1c(C)cnc(COc2ccc(NC(=O)Nc3cc(F)cc(F)c3)cc2)c1C  IC50 (L02; MTT; 72 h): > 100 µM
N[C@@H](CC(=O)N1CCN(C(c2ccc(F)cc2)c2ccc(F)cc2)CC1)C(=O)N1Cc2ccccc2C1  IC50 (OCI-AML2; ATP luminescence; 48 h): 1.41 µM
COc1cc(-c2ncn(/C=C\C(=O)OC(C)C)n2)cc(C(F)(F)F)c1  IC50 (OCI-AML-3; 72 h): 0.112 µM
COc1cc2nccc(Oc3ccc(NC(=O)C4(C(=O)Nc5ccc(F)cc5)CC4)cc3)c2cc1OC  IC50 (OCI-AML-3; trypan blue; 72 h): > 9 µM
Cc1ccc2c(Br)cc(Br)c(O)c2n1  IC50 (L02; MTT; 48 h): > 100 µM
Nc1ncc(-c2cnn(C3CCNCC3)c2)cc1-c1nnc(CC2CC2)o1  IC50 (OCI-AML-3; trypan blue; 72 h): 0.479 µM
COc1cccc2c1C(=O)c1c(O)c3c(c(O)c1C2=O)C[C@@](O)(C(=O)CO)C[C@@H]3O[C@H]1C[C@H](N)[C@H](O)[C@H](C)O1  IC50 (CCD-986Sk; MTT; 48 h): > 10 µg/mL
COc1ccnc(COc2ccc(NC(=O)Nc3ccc(Cl)cc3)cc2)c1OC  IC50 (L02; MTT; 72 h): > 100 µM
Cc1cc(Oc2ccc(NC(=O)c3sc(-c4ccc(F)cc4)nc3C)cc2)c2nncn2n1  IC50 (L02; MTT): > 50 µM
C#Cc1cccc(Nc2ncnc3cc(OCCOC)c(OCCOC)cc23)c1  IC50 (PANC-1; MTT): 0.05 µM
Cc1c(OCC(F)(F)F)ccnc1COc1ccc(NC(=O)Nc2ccc(Cl)cc2)cc1  IC50 (L02; MTT; 72 h): > 100 µM
Cc1cc(Oc2ccc(NC(=O)c3sc(-c4cccnc4)nc3C)cc2)n2ncnc2n1  IC50 (L02; MTT): > 50 µM
Clc1ccnc2c1ccc1c(Cl)ccnc12  IC50 (L02; MTT; 48 h): > 50 µM
Cc1cc(Oc2ccc(NC(=O)c3sc(-c4ccccn4)nc3C)cc2F)c2nncn2n1  IC50 (L02; MTT): > 50 µM
CCN1CCN(c2ccc(Nc3cc(N(C)C(=O)Nc4c(Cl)c(OC)cc(OC)c4Cl)ncn3)cc2)CC1  IC50 (Li-7; ATP luminescence; 96 h): > 1 µM
Cc1cc(Oc2ccc(NC(=O)c3sc(-c4ccccc4)nc3C)cc2F)n2ncnc2n1  IC50 (L02; MTT): > 50 µM
CO[C@H]1/C=C\C=C(/C)C(=O)NC2=C(C)C(=O)C(NCCN(C)C)=C(C[C@@H](C)C[C@H](OC)[C@H](O)[C@@H](C)/C=C(\C)[C@@H]1OC(N)=O)C2=O  IC50 (ARPE-19; MTT): > 20 µM
Cc1cnc(-c2ccc(-c3ccc(NC(=O)Nc4c(F)cc(F)cc4F)cc3F)c3c2C(=O)NC3)[nH]1  IC50 (OCI-AML-3): 0.0118 µM
COc1cc(C2Oc3cc([C@H]4Oc5cc(O)cc(O)c5C(=O)[C@@H]4O)ccc3OC2CO)ccc1O (some centres unmarked)  IC50 (RWPE-1; CCK-8; 72 h): > 300 µM
COc1ccnc(COc2ccc(NC(=O)Nc3cc(F)cc(F)c3)cc2)c1OC  IC50 (L02; MTT; 72 h): > 100 µM
O=C(N/N=C/c1c(O)ccc2ccccc12)c1cc(-c2ccc3ccccc3c2)n[nH]1  IC50 (WM-115; MTS; 48 h): 5.6 µM
Cc1c(OCC(F)(F)F)ccnc1COc1ccc(NC(=O)Nc2cc(F)cc(F)c2)cc1  IC50 (L02; MTT; 72 h): > 100 µM
CO[C@H]1/C=C\C=C(/C)C(=O)NC2=CC(=O)C(NCCN(C)C)=C(C[C@@H](C)C[C@H](OC)[C@H](O)[C@@H](C)/C=C(\C)[C@@H]1OC(N)=O)C2=O  IC50 (ARPE-19; MTT): 0.15 µM
CC[C@@H](C)[C@H](N)C(=O)N1Cc2ccccc2C1  IC50 (OCI-AML2; ATP luminescence): 0.3 µM
Oc1ccc(Nc2nc(-c3ccc(Cl)cc3)cs2)cc1  IC50 (WM-115; MTS; 24 h): 38.9 µM
Cc1cc(Oc2ccc(NC(=O)c3sc(-c4ccncc4)nc3C)cc2F)c2nncn2n1  IC50 (L02; MTT): > 50 µM
COc1ccnc(COc2ccc(NC(=O)Nc3ccc(Cl)c(C(F)(F)F)c3)cc2)c1OC  IC50 (L02; MTT; 72 h): > 100 µM
